Results gathered from unrelated publications.
Protocols differ between the studies behind these lines.
Technique: competition with immobilised ligand
RPS6KA4 C-terminal kinase domain: Ribosomal protein S6 kinase alpha-4, C-terminal kinase domain (RPS6KA4, Homo sapiens, UniProt O75676)
RPS6KA4 N-terminal kinase domain: Ribosomal protein S6 kinase alpha-4, N-terminal kinase domain (RPS6KA4, Homo sapiens, UniProt O75676)

FC(F)(F)Oc1cccc(-c2cnc3ccc(-c4ccncc4)nn23)c1
remaining binding (RPS6KA4 C-terminal kinase domain; binding; 5 µM): 87%

C[C@@H](c1ccc(-n2cnc3c(N)ncnc32)cc1)N1CCc2nn(C)c(Cc3ccccc3)c2C1=O
remaining binding (RPS6KA4 N-terminal kinase domain; binding; 0.1 µM): 84%

COc1cnc(Nc2cccc(S(N)(=O)=O)c2)nc1N1CCN(c2ccccc2)C(=O)C1
remaining binding (RPS6KA4 N-terminal kinase domain; binding; 1 µM): 100%

O=C(Nc1cccnn1)N1CC(C/C=C/c2cncc(Oc3ccc(C(F)(F)F)cn3)n2)C1
remaining binding (RPS6KA4 N-terminal kinase domain; cell-free assay; 1 µM): 100%

N[C@@H]1CCN(c2nccc(-c3cnn4ncccc34)n2)C1
remaining binding (RPS6KA4 C-terminal kinase domain; binding; 1 µM): 100%

O=C(N1CCS(=O)(=O)CC1)N1C[C@H](c2ccc(OC(F)(F)F)cc2)C[C@H](c2nc(C3CC3)no2)C1
remaining binding (RPS6KA4 N-terminal kinase domain; cell-free assay; 1 µM): 100%

c1cncc(-c2cccc(Nc3nccc(NC4CCCCC4)n3)c2)c1
remaining binding (RPS6KA4 C-terminal kinase domain; binding; 10 µM): 100%

Cc1cnc(Nc2ccc(C(=O)N3CCC(N4CCCC4)CC3)cc2)nc1-c1cc2ccccc2s1
remaining binding (RPS6KA4 N-terminal kinase domain; binding; 1 µM): 100%

CNC(=O)[C@@H]1CC[C@@H](n2c(-c3ccc4cnccc4c3)nc3ccc(C(=O)NCc4cccc(C(N)=O)c4)cc32)C1
remaining binding (RPS6KA4 N-terminal kinase domain; binding; 1 µM): 100%

O=C(c1ccc(Nc2ncc(Cl)c(-c3cc4ccccc4s3)n2)cc1)N1CCC(N2CCCC2)CC1
remaining binding (RPS6KA4 N-terminal kinase domain; binding; 1 µM): 100%

CN(c1nccc(-c2cnn3ncccc23)n1)C1CC1
remaining binding (RPS6KA4 C-terminal kinase domain; binding; 1 µM): 100%

O=C(NCC1CCOCC1)c1n[nH]cc1NC(=O)c1c(F)cccc1F
remaining binding (RPS6KA4 C-terminal kinase domain; binding; 1 µM): 29%

Cc1c(NC(=O)c2cc(C(N)=O)nc3cc(F)ccc23)c(C(F)(F)F)nn1Cc1ccc(C#N)cc1
remaining binding (RPS6KA4 C-terminal kinase domain; cell-free assay; 1 µM): 85%

Cc1cnn2ncc(-c3ccnc(N(C)C)n3)c2c1
remaining binding (RPS6KA4 N-terminal kinase domain; binding; 1 µM): 97%

O=C(c1ccc(Nc2nccc(-c3cc4ccccc4s3)n2)cc1)N1CCC(N2CCCC2)CC1
remaining binding (RPS6KA4 N-terminal kinase domain; binding; 1 µM): 100%

Cc1noc([C@H]2C[C@@H](c3ccc(C(F)(F)F)cc3)CN(C(=O)N3CCS(=O)(=O)C3)C2)n1
remaining binding (RPS6KA4 N-terminal kinase domain; cell-free assay; 1 µM): 100%

O=C(NCCCN1CCOCC1)c1ccc(Nc2nccc(-c3cc4ccccc4s3)n2)cc1
remaining binding (RPS6KA4 C-terminal kinase domain; binding; 1 µM): 19%

CCN1CCN(Cc2ccc(C(=O)Nc3ccc(C)c(Oc4ccc5c(c4)CC(=O)N5)c3)cc2C(F)(F)F)CC1
remaining binding (RPS6KA4 C-terminal kinase domain; binding; 1 µM): 100%

O=C(NCCCN1CCOCC1)c1ccc(Nc2ncc(Cl)c(-c3ccc(Cl)s3)n2)cc1
remaining binding (RPS6KA4 N-terminal kinase domain; binding; 1 µM): 100%

F[C@@H]1CCN(c2nccc(-c3cnn4ncccc34)n2)C1
remaining binding (RPS6KA4 C-terminal kinase domain; binding; 1 µM): 92%

COc1ncc2cc3ccccc3nc2c1C#N
remaining binding (RPS6KA4 C-terminal kinase domain; cell-free assay; 5 µM): 58%

O=C(c1ccc(Nc2ncc(Cl)c(-c3ccc(Cl)s3)n2)cc1)N1CCC(N2CCCC2)CC1
remaining binding (RPS6KA4 N-terminal kinase domain; binding; 1 µM): 100%

CN(CCCC(F)(F)F)c1nccc(-c2cnn3ncccc23)n1
remaining binding (RPS6KA4 C-terminal kinase domain; binding; 1 µM): 100%

C=CC(=O)N1CCC(C(=O)NCC(=O)N2CCN(c3nc(-c4cnc(N)nc4C(F)F)nc(N4CCOCC4)n3)CC2)CC1
remaining binding (RPS6KA4 N-terminal kinase domain; binding; 1 µM): 82%

COc1ccnn2ncc(-c3ccnc(N(C)C)n3)c12
remaining binding (RPS6KA4 N-terminal kinase domain; binding; 1 µM): 97%

CO[C@@H](C)c1c(Nc2ccc([C@H](N(C)C(=O)C3CCS(=O)(=O)CC3)C(F)(F)F)cc2)cnc2cc(Cl)nn12
remaining binding (RPS6KA4 N-terminal kinase domain; cell-free assay; 1 µM): 86%

Nc1ncc2c(n1)-c1c([nH]c3ccc(C#CC4CC4)cc13)CCCC2
remaining binding (RPS6KA4 C-terminal kinase domain; binding; 1 µM): 93%

CNCc1ccccc1-c1csc([C@@H](C)Nc2nc(C)nc3cc(OC)c(OC)cc23)c1
remaining binding (RPS6KA4 N-terminal kinase domain; cell-free assay; 1 µM): 100%

COc1cnc(Nc2cccc(S(N)(=O)=O)c2)nc1N1CCN(c2ccccc2)CC1
remaining binding (RPS6KA4 C-terminal kinase domain; binding; 1 µM): 89%

O=C(Nc1c[nH]nc1C(=O)NC1CCNCC1)c1cc(F)cc(F)c1
remaining binding (RPS6KA4 C-terminal kinase domain; binding; 1 µM): 34%

C[C@H]1CCN(c2nccc(-c3cnn4ncccc34)n2)C1
remaining binding (RPS6KA4 C-terminal kinase domain; binding; 1 µM): 56%

O=S(=O)(NC1CCC(c2cc(F)ccc2F)(S(=O)(=O)c2ccc(Cl)cc2)CC1)C(F)(F)F (stereo not shown)
remaining binding (RPS6KA4 N-terminal kinase domain; cell-free assay; 1 µM): 100%

c1cnn2ncc(-c3ccnc(N4CCC45COC5)n3)c2c1
remaining binding (RPS6KA4 C-terminal kinase domain; binding; 1 µM): 55%

CN(C(=O)c1ccccc1)c1cc(N(C)c2ccc3c(c2)CCc2ccc(C(=O)NCCN4CCOCC4)cc2C3=O)ccc1F
remaining binding (RPS6KA4 N-terminal kinase domain; cell-free assay; 1 µM): 59%
